According to ChEMBL document CHEMBL4017491, “Phthalazino[1,2-b]quinazolinones as p53 Activators: Cell Cycle Arrest, Apoptotic Response and Bak-Bcl-xl Complex Reorganization in Bladder Cancer Cells” (J Med Chem, 2017):
The source made the active and inactive calls. The rule behind the calls is not given here.

Key:
T-24 [1] = assay: Cell cycle arrest in human T24 cells assessed as accumulation at S/G2 phase at 1 to 10 uM after 48 hrs by propidium iodide staining based FACS analysis; format: functional
How it was run: (§1)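 Cells treated with 1−10 μM for 48 h, trypsinized, and fixed in 70% ethanol. Stained with 50 μg/mL propidium iodide and phase distribution analyzed by flow cytometry. Mean ± SD from three independent measurements.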

T-24 [2] = assay: Cell cycle arrest in human T24 cells assessed as accumulation at sub-G1 phase at 1 to 10 uM after 48 hrs by propidium iodide staining based FACS analysis; format: functional; how it was run: as §1
J82 = assay: Cell cycle arrest in human J82 cells assessed as accumulation at S phase at 5 uM after 48 hrs by propidium iodide staining based FACS analysis (reference value: 46.79 %); format: functional; how it was run: as §1
T-24 [3] = assay: Cell cycle arrest in human T24 cells assessed as reduction in cell size at 5 uM after 48 hrs by FACS analysis relative to control; format: functional; parameters: scale not given: the % may be the effect or the level left
How it was run: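 T24 cells treated for 48 h with 5 μM or DMSO, then ethanol-fixed and PI-stained. Relative cell size taken as mean forward scatter (FSC-H) by flow cytometry, compared with control.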

DU-145 = assay: Antiproliferative activity against human DU145 cells harboring p53 mutant by MTT assay; format: functional, cell-based
How it was run: (§2)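 Cell lines cultured in RPMI 1640 with 10% FBS. Viability read by MTT (5 mg/mL, 4 h at 37 °C), with formazan dissolved in DMSO and absorbance taken at 490 nm. Viability (%) = A490 treated / A490 control × 100. IC50 taken from dose-response curves, from three independent experiments each run in triplicate.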

LNCaP = assay: Antiproliferative activity against human LNCAP cells harboring wild type p53 by MTT assay; format: functional, cell-based; how it was run: as §2
T-24 [4] = assay: Antiproliferative activity against human T24 cells harboring p53 siRNA up to 5 uM after 48 hrs by MTT assay; format: functional, cell-based
How it was run: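 T24 cells pre-exposed to p53-siRNA or scrambled RNA for 24 h, then treated with a concentration series for 48 h. Proliferation measured by MTT read at 490 nm, expressed as % of control absorbance.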

[5] = target: Cellular tumor antigen p53 (Homo sapiens) (UniProt P04637); assay: Activation of p53 in human T24 cells assessed as increase in p21 level up to 10 uM after 24 hrs by Western blot analysis; format: cell-based
How it was run: (§3)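 T24 cells, 3 × 10^5 per well, grown to 85−95% confluence, then exposed to 0−10 μM for 24 h. Whole-cell extracts in sample buffer run on SDS-polyacrylamide gels and transferred to nitrocellulose. Blots probed with primary antibodies and AP-linked anti-rabbit IgG, detected by ECL. Blots stripped and reprobed for β-actin as loading control.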

[6] = target: Cellular tumor antigen p53 (Homo sapiens) (UniProt P04637); assay: Activation of p53 in human T24 cells assessed as increase in cyclinE-CDK2 complex formation up to 10 uM after 24 hrs by Western blot analysis; format: cell-based; how it was run: as §3
T-24 [7] = assay: Induction of apoptosis in human T24 cells assessed as early apoptotic cells at 1 uM by Annexin V-FITC/propidium iodide based flow cytometric analysis (reference value: 1.79%); format: functional
T-24 [8] = assay: Induction of apoptosis in human T24 cells assessed as late apoptotic cells at 1 uM by Annexin V-FITC/propidium iodide based flow cytometric analysis (reference value: 0.193%); format: functional
T-24 [9] = assay: Induction of apoptosis in human T24 cells assessed as increase in bim level up to 10 uM after 24 hrs by Western blot analysis; format: functional, cell-based
How it was run: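 T24 cells (3 × 10^5 per well) grown to 85–95% confluence, then exposed 24 h to 0–10 μM. Whole-cell extracts run on SDS-PAGE and blotted to nitrocellulose. Probed with the indicated antibodies and AP-linked anti-rabbit IgG, with ECL detection. Blots stripped and reprobed for β-actin as loading control.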

T-24 [10] = assay: Effect on Bcl-Xl expression in human T24 cells up to 10 uM after 24 hrs by Western blot analysis; format: functional, cell-based; how it was run: as §3
T-24 [11] = assay: Effect on Bcl-2 expression in human T24 cells up to 10 uM after 24 hrs by Western blot analysis; format: functional, cell-based; how it was run: as §3
[12] = target: Cellular tumor antigen p53 (Homo sapiens) (UniProt P04637); assay: Induction of phospho-p53 accumulation in human T24 cells assessed as activation of bak at 1 to 10 uM after 48 hrs by Hoechst 33258 staining based fluorescence confocal microscopic analysis; format: cell-based
How it was run: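 T24 cells treated for 48 h, fixed in 4% paraformaldehyde. Immunostained with antibody to active (N-terminal) Bak and a Cy3-conjugated secondary antibody. Imaged by confocal microscopy at 400×.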

HepG2 = assay: Antiproliferative activity against human HepG2 cells by MTT assay; format: functional, cell-based; how it was run: as §2
NCI-H460 = assay: Antiproliferative activity against human NCI-H460 cells by MTT assay; format: functional, cell-based; how it was run: as §2
MGC-803 = assay: Antiproliferative activity against human MGC803 cells by MTT assay; format: functional, cell-based; how it was run: as §2
HeLa = assay: Antiproliferative activity against human HeLa cells by MTT assay; format: functional, cell-based; how it was run: as §2
T-24 [13] = assay: Antitumor activity against human T24 cells xenografted in BALB/C nude mouse assessed as tumor growth inhibition at 6 mg/kg, ip administered every 2 days for 16 days relative to control; format: functional; settings: T-24, ip, read-out: TGI
T-24 [14] = assay: Induction of DNA damage in human T24 cells assessed as gammaH2AX level up to 10 uM by immunoblot analysis; format: functional, cell-based
T-24 [15] = assay: Effect on cell cycle distribution in human T24 cells assessed as early apoptotic cells at 1 uM after 1 hr by Annexin V-FITC/propidium iodide staining based FACS analysis relative to control; format: functional
T-24 [16] = assay: Effect on cell cycle distribution in human T24 cells assessed as late apoptotic cells at 1 uM after 1 hr by Annexin V-FITC/propidium iodide staining based FACS analysis relative to control; format: functional
T-24 [17] = assay: Effect on cell cycle distribution in human T24 cells assessed as live cells at 5 uM after 1 hr by Annexin V-FITC/propidium iodide staining based FACS analysis (reference value: 98.3%); format: functional
T-24 [18] = assay: Effect on cell cycle distribution in human T24 cells assessed as early apoptotic cells at 10 uM after 1 hr by Annexin V-FITC/propidium iodide staining based FACS analysis relative to control; format: functional
T-24 [19] = assay: Induction of apoptosis in human T24 cells assessed as live cells at 5 uM by Annexin V-FITC/propidium iodide based flow cytometric analysis (reference value: 89.5%); format: functional
T-24 [20] = assay: Induction of apoptosis in human T24 cells assessed as live cells at 10 uM by Annexin V-FITC/propidium iodide based flow cytometric analysis (reference value: 89.5%); format: functional
T-24 [21] = assay: Induction of apoptosis in human T24 cells assessed as necrotic cells at 10 uM by Annexin V-FITC/propidium iodide based flow cytometric analysis (reference value: 8.53%); format: functional
Mus musculus [22] = assay: Effect on p53 expression in BALB/C nude mouse xenografted with human T24 cells at 6 to 12 mg/kg, ip administered every 2 days for 16 days by immunoblot analysis
Mus musculus [23] = assay: Induction of phospho-p53 expression in BALB/C nude mouse xenografted with human T24 cells at 6 to 12 mg/kg, ip administered every 2 days for 16 days by immunoblot analysis

Cellular tumor antigen p53 (Homo sapiens), sequence (P04637 whole entry, looked up): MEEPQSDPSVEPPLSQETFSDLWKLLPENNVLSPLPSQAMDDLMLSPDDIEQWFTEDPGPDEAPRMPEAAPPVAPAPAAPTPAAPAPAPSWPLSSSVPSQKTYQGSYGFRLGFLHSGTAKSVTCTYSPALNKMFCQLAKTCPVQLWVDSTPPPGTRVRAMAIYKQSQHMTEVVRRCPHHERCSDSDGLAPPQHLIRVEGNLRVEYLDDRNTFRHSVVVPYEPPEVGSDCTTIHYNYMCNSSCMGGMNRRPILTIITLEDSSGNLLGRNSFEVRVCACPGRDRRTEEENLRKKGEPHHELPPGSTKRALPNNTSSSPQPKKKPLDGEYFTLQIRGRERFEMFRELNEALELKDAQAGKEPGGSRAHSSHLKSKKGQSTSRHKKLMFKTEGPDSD

CN(C)CCNc1nn2c(=O)c3cc(Br)ccc3nc2c2ccccc12
Activity (T-24 [1]): Active
Activity (T-24 [2]): Active
Activity (J82): 44.01%
Activity (T-24 [3]): 87.7%
Activity (DU-145): inactive
Activity (LNCaP): Active
Activity (T-24 [4]): inactive
Activity [5]: Active
Activity [6]: Active
Activity (T-24 [7]): 4.22%
Activity (T-24 [8]): 5.29%
Activity (T-24 [9]): Active
Activity (T-24 [10]): inactive
Activity (T-24 [11]): inactive
Activity [12]: Active
IC50 (HepG2): 3.8 µM
IC50 (NCI-H460): 5.03 µM
IC50 (MGC-803): 4.29 µM
IC50 (HeLa): 6.1 µM
inhibition in vivo at 6 mg/kg (T-24 [13]): 44.8%
Activity (T-24 [14]): inactive
Activity (T-24 [15]): 0%
Activity (T-24 [16]): 0%
Activity (T-24 [17]): 89.4%
Activity (T-24 [18]): 0%
Activity (T-24 [19]): 62.8%
Activity (T-24 [20]): 21.8%
Activity (T-24 [21]): 8.1%
Activity (Mus musculus [22]): inactive
Activity (Mus musculus [23]): Active
